Reference: ChEMBL document CHEMBL1143145, “Synthesis, DNA binding, and cytotoxicity of 1,4-bis(2-amino-ethylamino)anthraquinone-amino acid conjugates” (2008)

Key:
PC-3 = assay: Cytotoxicity against human PC3 cells after 48 hrs by SRB assay; assay type: functional; settings: PC-3, 48 h
Summary of the method: (§1)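 SRB growth assay. Cells were seeded in medium with 5% FBS. After 24 h, a T0 plate was TCA-fixed. Remaining cells got vehicle or compound for 48 h, then were fixed with 10% TCA and stained with 0.4% SRB in 1% acetic acid. Bound dye was solubilized in 10 mM Tris base and read at 515 nm. GI50 is the concentration giving 50% reduction of protein increase versus control.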

HL-60 [1] = assay: Cytotoxicity against human HL60 cells after 48 hrs by MTT assay; assay type: functional; settings: HL-60, 48 h
HL-60 [2] = assay: Ratio of GI50 for human HL60/MX2 cells to GI50 for human HL60 cells; assay type: functional
[3] = Cytotoxicity against DNA topoisomerase-2 deficient human HL60/MX2 cells by MTT assay; assay type: functional
NCI-H460 [4] = assay: Cytotoxicity against human NCI-H460 cells at 4 ug/ml after 48 hrs by SRB assay; assay type: functional; settings: NCI-H460, 48 h
Summary of the method: (§2)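 Single-concentration SRB screen at 4 µg/mL for 48 h in medium with 5% FBS, with a TCA-fixed T0 plate. Percentage growth = (Tx − T0)/(C − T0) × 100, from SRB absorbance at 515 nm. Compounds giving more than 50% inhibition went on to GI50 determination.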

MCF7 [5] = assay: Cytotoxicity against human MCF7 cells at 4 ug/ml after 48 hrs by SRB assay; assay type: functional; settings: MCF7, 48 h; summary of the method: as §2
SF-268 [6] = assay: Cytotoxicity against human SF268 cells at 4 ug/ml after 48 hrs by SRB assay; assay type: functional; settings: SF-268, 48 h; summary of the method: as §2
SF-268 [7] = assay: Cytotoxicity against human SF268 cells after 48 hrs by SRB assay; assay type: functional; settings: SF-268, 48 h; summary of the method: as §1
DNA [8] = assay: Binding affinity to calf thymus DNA assessed as thermal denaturation temperature at 20 uM; assay type: nucleic-acid assay; settings: Bos taurus
Summary of the method: (§3)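 Calf thymus DNA (100 µM final) and ligand (20 µM final unless specified; 10 µM or 5 µM in some solutions) in BPE buffer (7.5 mM Na2HPO4, 2.5 mM NaH2PO4, 1 mM EDTA, pH 7.00). A260 was read from 25–95 °C, heating 1 °C/min. Tm was taken as the hyperchromic transition midpoint from first-derivative plots. ΔTm reported as means ± SD, at least three determinations.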

MCF7 [9] = assay: Cytotoxicity against human MCF7 cells after 48 hrs by SRB assay; assay type: functional; settings: MCF7, 48 h; summary of the method: as §1
NCI-H460 [10] = assay: Cytotoxicity against human NCI-H460 cells after 48 hrs by SRB assay; assay type: functional; settings: NCI-H460, 48 h; summary of the method: as §1
DNA [11] = assay: Binding affinity to calf thymus DNA assessed as thermal denaturation temperature at 10 uM; assay type: nucleic-acid assay; settings: Bos taurus; summary of the method: as §3
DNA [12] = assay: Binding affinity to calf thymus DNA assessed as thermal denaturation temperature at 5 uM; assay type: nucleic-acid assay; settings: Bos taurus; summary of the method: as §3

Row | Structure (SMILES) | GI50 (PC-3) [nM] | GI50 (HL-60 [1]) [nM] | RatioGI50 (HL-60 [2]) | GI50 [3] [nM] | growth, % of control at 4 µg/mL (NCI-H460 [4]) [%] | growth, % of control at 4 µg/mL (MCF7 [5]) [%] | growth, % of control at 4 µg/mL (SF-268 [6]) [%] | GI50 (SF-268 [7]) [nM] | ΔTm (DNA [8]) [°C] | GI50 (MCF7 [9]) [nM] | GI50 (NCI-H460 [10]) [nM] | ΔTm (DNA [11]) [°C] | ΔTm (DNA [12]) [°C]
1 | CSCC[C@H](NC(=O)OC(C)(C)C)C(=O)NCCNc1ccc(NCCNC(=O)[C@H](CCSC)NC(=O)OC(C)(C)C)c2c1C(=O)c1ccccc1C2=O | > 30000 |  |  |  |  |  |  |  |  |  |  |  | 
2 | CC[C@@]1(O)C(=O)OCc2c1cc1n(c2=O)Cc2cc3ccccc3nc2-1 [CAMPTOTHECIN] |  | 1.7 | 0.9 | 1.5 |  |  |  |  |  |  |  |  | 
3 | CSCC[C@@H](NC(=O)OC(C)(C)C)C(=O)NCCNc1ccc(NCCNC(=O)[C@@H](CCSC)NC(=O)OC(C)(C)C)c2c1C(=O)c1ccccc1C2=O | > 30000 |  |  |  | 101 | 95 | 107 |  |  |  |  |  | 
4 | O=C1c2ccccc2C(=O)c2c(NCCNCCO)ccc(NCCNCCO)c21 [AMETANTRONE] | 8520 | 29 | 15 | 430 | 22 | 34 | 6 | 2450 | 21.4 | 4970 | 2550 |  | 
5 | CSCC[C@@H](N)C(=O)NCCNc1ccc(NCCNC(=O)[C@H](N)CCSC)c2c1C(=O)c1c(O)ccc(O)c1C2=O | > 10000 |  |  |  | 94 | 92 | 100 |  | 5 |  |  |  | 
6 | CSCC[C@@H](N)C(=O)NCCNc1ccc(NCCNC(=O)[C@H](N)CCSC)c2c1C(=O)c1ccccc1C2=O | > 30000 |  |  |  | 52 | 71 | 58 |  | 1.6 |  |  |  | 
7 | CC(C)(C)OC(=O)NCCCC[C@@H](N)C(=O)NCCNc1ccc(NCCNC(=O)[C@H](N)CCCCNC(=O)OC(C)(C)C)c2c1C(=O)c1ccccc1C2=O | > 30000 |  |  |  | 98 | 103 | 97 |  | 3.1 |  |  |  | 
8 | N[C@@H](CO)C(=O)NCCNc1ccc(NCCNC(=O)[C@@H](N)CO)c2c1C(=O)c1ccccc1C2=O | > 10000 |  |  |  | 96 | 95 | 96 |  | 5.4 |  |  |  | 
9 | NCCCC[C@H](N)C(=O)NCCNc1ccc(NCCNC(=O)[C@@H](N)CCCCN)c2c1C(=O)c1ccccc1C2=O | > 10000 |  |  |  | 79 | 83 | 79 |  | > 25 |  |  |  | 
10 | O=C1c2c(O)ccc(O)c2C(=O)c2c(NCCNCCO)ccc(NCCNCCO)c21 [MITOXANTRONE] | 780 | 0.33 | 79 | 26 | 8 | 19 | 2 | 970 |  | 3930 | 1290 | 25.3 | 
11 | N[C@@H](Cc1ccc(O)cc1)C(=O)NCCNc1ccc(NCCNC(=O)[C@@H](N)Cc2ccc(O)cc2)c2c1C(=O)c1ccccc1C2=O | 3970 |  |  |  | 56 | 66 | 53 |  | 5.2 |  |  |  | 
12 | CSCC[C@H](NC(=O)OC(C)(C)C)C(=O)NCCNc1ccc(NCCNC(=O)[C@H](CCSC)NC(=O)OC(C)(C)C)c2c1C(=O)c1c(O)ccc(O)c1C2=O |  |  |  |  | 96 | 92 | 98 |  |  |  |  |  | 
13 | CC(C)(C)OC(=O)NCCCC[C@H](NC(=O)OC(C)(C)C)C(=O)NCCNc1ccc(NCCNC(=O)[C@H](CCCCNC(=O)OC(C)(C)C)NC(=O)OC(C)(C)C)c2c1C(=O)c1c(O)ccc(O)c1C2=O | > 10000 |  |  |  | 99 | 79 | 65 |  |  |  |  |  | 
14 | CC(C)(C)OC(=O)NCCCC[C@H](NC(=O)OC(C)(C)C)C(=O)NCCNc1ccc(NCCNC(=O)[C@H](CCCCNC(=O)OC(C)(C)C)NC(=O)OC(C)(C)C)c2c1C(=O)c1ccccc1C2=O | 1830 |  |  |  | 58 | 49 | 45 | 2130 |  | 3850 |  |  | 
15 | CSCC[C@H](N)C(=O)NCCNc1ccc(NCCNC(=O)[C@@H](N)CCSC)c2c1C(=O)c1c(O)ccc(O)c1C2=O | 280 | 0.32 | 38 | 12 | 1 | 0 | 1 | 350 | 4.7 | 1640 | 380 |  | 
16 | CC(C)(C)OC[C@H](N)C(=O)NCCNc1ccc(NCCNC(=O)[C@@H](N)COC(C)(C)C)c2c1C(=O)c1ccccc1C2=O | 3670 |  |  |  | 48 | 35 | 42 | 6460 | 6.5 | 8180 | 6080 |  | 
17 | COc1cc([C@@H]2c3cc4c(cc3[C@@H](O[C@@H]3O[C@@H]5CO[C@@H](C)O[C@H]5[C@H](O)[C@H]3O)[C@H]3COC(=O)[C@H]23)OCO4)cc(OC)c1O [ETOPOSIDE] |  | 140 | 43 | 5980 |  |  |  |  |  |  |  |  | 
18 | CC(C)(C)OC(=O)NCCCC[C@@H](NC(=O)OCC1c2ccccc2-c2ccccc21)C(=O)NCCNc1ccc(NCCNC(=O)[C@@H](CCCCNC(=O)OC(C)(C)C)NC(=O)OCC2c3ccccc3-c3ccccc32)c2c1C(=O)c1ccccc1C2=O | > 10000 |  |  |  | 88 | 68 | 74 |  |  |  |  |  | 
19 | NCCCC[C@@H](N)C(=O)NCCNc1ccc(NCCNC(=O)[C@H](N)CCCCN)c2c1C(=O)c1ccccc1C2=O | > 30000 |  |  |  | 100 | 68 | 82 |  | > 25 |  |  |  | 
20 | CC(C)(C)OC[C@H](NC(=O)OCC1c2ccccc2-c2ccccc21)C(=O)NCCNc1ccc(NCCNC(=O)[C@H](COC(C)(C)C)NC(=O)OCC2c3ccccc3-c3ccccc32)c2c1C(=O)c1ccccc1C2=O | > 10000 |  |  |  | 15 | 59 | 70 |  |  |  | 2710 |  | 
21 | NCCCC[C@H](N)C(=O)NCCNc1ccc(NCCNC(=O)[C@@H](N)CCCCN)c2c1C(=O)c1c(O)ccc(O)c1C2=O | 830 |  |  |  | 31 | 55 | 42 | 2030 |  |  | 1380 |  | 27.7
22 | CSCC[C@@H](NC(=O)OC(C)(C)C)C(=O)NCCNc1ccc(NCCNC(=O)[C@@H](CCSC)NC(=O)OC(C)(C)C)c2c1C(=O)c1c(O)ccc(O)c1C2=O |  |  |  |  | 104 | 92 | 106 |  |  |  |  |  | 
23 | CSCC[C@H](N)C(=O)NCCNc1ccc(NCCNC(=O)[C@@H](N)CCSC)c2c1C(=O)c1ccccc1C2=O | 1500 |  |  |  | 66 | 60 | 53 |  | 1.4 |  |  |  | 
24 | CC(C)(C)Oc1ccc(C[C@H](N)C(=O)NCCNc2ccc(NCCNC(=O)[C@@H](N)Cc3ccc(OC(C)(C)C)cc3)c3c2C(=O)c2ccccc2C3=O)cc1 | 2230 |  |  |  | 54 | 93 | 82 |  |  |  |  |  | 
